In data set [1] the test system is Plasmodium falciparum. Nature of the data set: Antiplasmodial activity against synchronous culture of chloroquine-resistant Plasmodium falciparum W2 ring stage parasite infected in human erythrocytes assessed as parasite cell death at 100 uM up to 72 hrs by Wright's eosin methylene blue staining based microscopic analysis. It counts as functional, organism-based. In a few lines: (§1)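 Stage-specificity test on W2 parasites in human erythrocytes, started at 2% parasitaemia. Parasites cultured at 2% hematocrit in complete medium at 37 °C.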

The nature of data set [2]: Resistance index, ratio of IC50 for chloroquine-resistant Plasmodium falciparum W2 infected in human erythrocytes to IC50 for chloroquine-sensitive Plasmodium falciparum 3D7. It counts as functional.
A short description of data set [3]: Selectivity index, ratio of CC50 for human HepG2 cells to IC50 for chloroquine-resistant Plasmodium falciparum W2. In kind it is toxicity. The following applies: read-out: Ratio CC50/IC50. In a few lines: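 SI = HepG2 CC50 / W2 IC50. CC50 came from HepG2 growth inhibition over a 400–1.56 µM dilution series, read at 24, 48 and 72 h. IC50 came from the W2 erythrocyte assay (100–3.12 µM range). Triplicates, at least three independent cultures.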

The test system of data set [4] is Plasmodium falciparum. As to the kind of experiment: Antiplasmodial activity against Plasmodium falciparum assessed as potentiation of artemisinin-induced antimalarial activity by measuring dose reduction index relative to artemisinin alone. It counts as functional.
In data set [5] the test system is Plasmodium falciparum. Nature of the data set: Antiplasmodial activity against Plasmodium falciparum assessed as combination index in presence of artemisinin. In kind it is functional. Summed up:
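Chloroquine-resistant P. falciparum W2 was grown in fresh human O+ erythrocytes at 2% hematocrit in complete medium at 37 °C. Artemisinin was co-tested with the triterpene using the one-point Chou–Talalay method, at a minimum of one combination ratio. CI is the sum of the two FICs: ≤1 synergy, 1–2 additivity, >2 antagonism. Triplicates, n = 3 independent cultures.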

A short description of data set [6]: Cytotoxicity against African green monkey Vero cells after 72 hrs by MTT assay. It counts as cell-based. The settings on record: chlorocebus sabaeus. In a few lines: (§2)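 VERO (ATCC CCL-81) and HepG2 (ATCC HB-8065) cells were exposed for 24, 48 or 72 h to an […] dilution series from 400 to 1.56 μM. CC50 was taken from the concentration–response curve. Triplicates, with at least three independent cultures (n = 3).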

Data set [7] has as its system Plasmodium falciparum. Nature of the data set: Antiplasmodial activity against synchronous culture of chloroquine-resistant Plasmodium falciparum W2 ring stage parasite infected in human erythrocytes assessed as reduction in parasitaemia at 100 uM after 24 to 72 hrs by Wright's eosin methylene blue staining based microscopic analysis. It counts as functional, organism-based. In a few lines: as §1

For data set [8], the system named is Plasmodium falciparum. Nature of the data set: Antiplasmodial activity against chloroquine-resistant Plasmodium falciparum W2 infected in human erythrocytes. It counts as functional, organism-based. In a few lines: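 P. falciparum W2 grown in fresh human O+ erythrocytes at 2% hematocrit in complete medium, 37 °C. Compounds tested over a 100–3.12 µM dilution series. IC50 estimated from the dose-response curve relative to drug-free control wells (100% parasite viability). Artemisinin run in parallel as control. Triplicates, at least three independent cultures (n = 3).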

In data set [9] the target is T1, Subtilisin Carlsberg (Bacillus licheniformis, UniProt P00780).
T1 sequence (P00780 whole entry): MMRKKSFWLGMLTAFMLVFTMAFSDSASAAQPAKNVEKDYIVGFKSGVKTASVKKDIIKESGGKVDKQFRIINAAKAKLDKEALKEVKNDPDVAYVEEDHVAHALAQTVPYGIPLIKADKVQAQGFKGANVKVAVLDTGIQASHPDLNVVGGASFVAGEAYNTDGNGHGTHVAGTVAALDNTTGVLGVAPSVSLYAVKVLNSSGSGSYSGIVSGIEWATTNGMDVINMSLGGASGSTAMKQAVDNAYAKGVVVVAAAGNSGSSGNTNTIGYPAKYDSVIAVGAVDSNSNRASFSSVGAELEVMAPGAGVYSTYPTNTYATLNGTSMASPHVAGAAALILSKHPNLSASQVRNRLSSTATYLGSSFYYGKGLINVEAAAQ
As to the kind of experiment: Inhibition of Bacillus licheniformis subtilisin A by green-fluorescent BODIPY FL dye based fluorescence assay. Summed up: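 Purified B. licheniformis subtilisin A tested with a commercial fluorescent peptidase/protease kit, following the kit protocol. Test compound ranged from 5 to 0.01 mM. Fluorescence plotted against log inhibitor concentration.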

In data set [10] the test system is Plasmodium falciparum. Nature of the data set: Antiplasmodial activity against synchronous culture of chloroquine-resistant Plasmodium falciparum W2 ring stage parasite infected in human erythrocytes assessed as accumulation of ring forms at 100 uM after 24 to 72 hrs by Wright's eosin methylene blue staining based microscopic analysis. It counts as functional, organism-based. Summed up: as §1

Data set [11] deals with Plasmodium falciparum. As to the kind of experiment: Antiplasmodial activity against chloroquine-sensitive Plasmodium falciparum 3D7. It counts as functional, organism-based.
Data set [12] is described as follows: Cytotoxicity against human HepG2 cells after 72 hrs by MTT assay. In kind it is cell-based. In a few lines: as §2
Data set [13] deals with Plasmodium falciparum. As to the kind of experiment: Antiplasmodial activity against synchronous culture of chloroquine-resistant Plasmodium falciparum W2 ring stage parasite infected in human erythrocytes assessed as delayed appearance of trophozoites at 100 uM after 24 to 72 hrs by Wright's eosin methylene blue staining based microscopic analysis. It counts as functional, organism-based. In a few lines: as §1

pIC50: −log10 of the molar value. Active and inactive are the calls of the source. No cut-off for these calls is given here. Bounds are passed on as bounds.

Turning to `C=C(C)[C@@H]1CC[C@]2(C(=O)O)CC[C@]3(C)[C@H](CC[C@@H]4[C@@]5(C)CC[C@H](OC(=O)CCC)C(C)(C)[C@@H]5CC[C@]43C)[C@@H]12`, the result in data set [1], in [7], in data set [10] and in data set [13] was Active. The “Ratio IC50” value in data set [2] was 0.68. Further, in data set [3], the selectivity ratio was more than 117. Moreover, the Activity_index in data set [4] is reported as 4. Besides, the CI in data set [5] worked out at 1.34. Also, the CC50 at 72 h in [6] and in data set [12] was more than 400 µM in each case. Further, the results for the pIC50 in [8], in data set [9] and in data set [11] were 5.47, 4.03 and 5.30, respectively.

These data come from ChEMBL document CHEMBL4184121, “Semisynthesis, cytotoxicity, antimalarial evaluation and structure-activity relationship of two series of triterpene derivatives” (Bioorg Med Chem Lett, 2018).
